# Data as given in ChEMBL document CHEMBL4033667, “Design, synthesis, and identification of a novel napthalamide-isoselenocyanate compound NISC-6 as a dual Topoisomerase-IIα and Akt pathway inhibitor, and evaluation of its anti-melanoma activity” (Eur J Med Chem, 2017).
# Calls of active or inactive are those of the source. No cut-off for these calls is given here.
# What was measured:
# UACC-903 [1] = assay: Antiproliferative activity against human UACC-903 cells harboring BRAF V600E mutant after 24 hrs by MTT assay; type: functional, cell-based; conditions: UACC-903, 24 h
# Summary of the method: (§1)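 MTT viability in melanoma lines grown in DMEM with 10% FBS and pen/strep at 37 °C, 5% CO2. 3000 cells/well, settled overnight, then exposed to compound (0 to 50 µM) in triplicate for 24, 48 or 72 h. MTT (5.0 mg/mL solution) added 3 h before termination. IC50 from non-linear regression (variable slope), mean ± SD.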
# UACC-903 [2] = assay: Antiproliferative activity against human UACC-903 cells harboring BRAF V600E mutant after 48 hrs by MTT assay; type: functional, cell-based; conditions: UACC-903, 48 h; summary of the method: as §1
# UACC-903 [3] = assay: Antiproliferative activity against human UACC-903 cells harboring BRAF V600E mutant after 72 hrs by MTT assay; type: functional, cell-based; conditions: UACC-903, 72 h; summary of the method: as §1
# [4] = Antiproliferative activity against human 1205 Lu cells harboring BRAF V600E mutant after 24 hrs by MTT assay; type: functional, cell-based; summary of the method: as §1
# [5] = Antiproliferative activity against human 1205 Lu cells harboring BRAF V600E mutant after 48 hrs by MTT assay; type: functional, cell-based; summary of the method: as §1
# [6] = Antiproliferative activity against human 1205 Lu cells harboring BRAF V600E mutant after 72 hrs by MTT assay; type: functional, cell-based; summary of the method: as §1
# [7] = Antiproliferative activity against human A375M cells harboring BRAF V600E mutant after 24 hrs by MTT assay; type: functional, cell-based; summary of the method: as §1
# [8] = Antiproliferative activity against human A375M cells harboring BRAF V600E mutant after 48 hrs by MTT assay; type: functional, cell-based; summary of the method: as §1
# [9] = Antiproliferative activity against human A375M cells harboring BRAF V600E mutant after 72 hrs by MTT assay; type: functional, cell-based; summary of the method: as §1
# CHL-1 [10] = assay: Antiproliferative activity against human CHL-1 cells harboring wild type BRAF after 24 hrs by MTT assay; type: functional, cell-based; conditions: CHL-1, 24 h; summary of the method: as §1
# CHL-1 [11] = assay: Antiproliferative activity against human CHL-1 cells harboring wild type BRAF after 48 hrs by MTT assay; type: functional, cell-based; conditions: CHL-1, 48 h; summary of the method: as §1
# CHL-1 [12] = assay: Antiproliferative activity against human CHL-1 cells harboring wild type BRAF after 72 hrs by MTT assay; type: functional, cell-based; conditions: CHL-1, 72 h; summary of the method: as §1
# NHDF [13] = assay: Cytotoxicity against human NHDF cells assessed as reduction in cell viability at 2.5 uM after 48 hrs by MTT assay; type: cell-based
# Summary of the method: (§2)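 nHDF normal fibroblasts grown in serum-free fibroblast basal medium with growth kit and pen/strep/amphotericin B. Treated 48 h at set concentrations, with viability read by MTT assay.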
# NHDF [14] = assay: Cytotoxicity against human NHDF cells assessed as reduction in cell viability at 5 uM after 48 hrs by MTT assay; type: cell-based; summary of the method: as §2
# [15] = target: DNA topoisomerase 2-alpha (Homo sapiens) (UniProt P11388); assay: Inhibition of human DNA topoisomerase 2alpha assessed as decrease in relaxation of supercoiled pBR322 DNA at 0.5 to 5 uM after 1 hr by ethidium bromide staining-based agarose gel electrophoresis
# Chain of DNA topoisomerase 2-alpha (Homo sapiens) (P11388 whole entry): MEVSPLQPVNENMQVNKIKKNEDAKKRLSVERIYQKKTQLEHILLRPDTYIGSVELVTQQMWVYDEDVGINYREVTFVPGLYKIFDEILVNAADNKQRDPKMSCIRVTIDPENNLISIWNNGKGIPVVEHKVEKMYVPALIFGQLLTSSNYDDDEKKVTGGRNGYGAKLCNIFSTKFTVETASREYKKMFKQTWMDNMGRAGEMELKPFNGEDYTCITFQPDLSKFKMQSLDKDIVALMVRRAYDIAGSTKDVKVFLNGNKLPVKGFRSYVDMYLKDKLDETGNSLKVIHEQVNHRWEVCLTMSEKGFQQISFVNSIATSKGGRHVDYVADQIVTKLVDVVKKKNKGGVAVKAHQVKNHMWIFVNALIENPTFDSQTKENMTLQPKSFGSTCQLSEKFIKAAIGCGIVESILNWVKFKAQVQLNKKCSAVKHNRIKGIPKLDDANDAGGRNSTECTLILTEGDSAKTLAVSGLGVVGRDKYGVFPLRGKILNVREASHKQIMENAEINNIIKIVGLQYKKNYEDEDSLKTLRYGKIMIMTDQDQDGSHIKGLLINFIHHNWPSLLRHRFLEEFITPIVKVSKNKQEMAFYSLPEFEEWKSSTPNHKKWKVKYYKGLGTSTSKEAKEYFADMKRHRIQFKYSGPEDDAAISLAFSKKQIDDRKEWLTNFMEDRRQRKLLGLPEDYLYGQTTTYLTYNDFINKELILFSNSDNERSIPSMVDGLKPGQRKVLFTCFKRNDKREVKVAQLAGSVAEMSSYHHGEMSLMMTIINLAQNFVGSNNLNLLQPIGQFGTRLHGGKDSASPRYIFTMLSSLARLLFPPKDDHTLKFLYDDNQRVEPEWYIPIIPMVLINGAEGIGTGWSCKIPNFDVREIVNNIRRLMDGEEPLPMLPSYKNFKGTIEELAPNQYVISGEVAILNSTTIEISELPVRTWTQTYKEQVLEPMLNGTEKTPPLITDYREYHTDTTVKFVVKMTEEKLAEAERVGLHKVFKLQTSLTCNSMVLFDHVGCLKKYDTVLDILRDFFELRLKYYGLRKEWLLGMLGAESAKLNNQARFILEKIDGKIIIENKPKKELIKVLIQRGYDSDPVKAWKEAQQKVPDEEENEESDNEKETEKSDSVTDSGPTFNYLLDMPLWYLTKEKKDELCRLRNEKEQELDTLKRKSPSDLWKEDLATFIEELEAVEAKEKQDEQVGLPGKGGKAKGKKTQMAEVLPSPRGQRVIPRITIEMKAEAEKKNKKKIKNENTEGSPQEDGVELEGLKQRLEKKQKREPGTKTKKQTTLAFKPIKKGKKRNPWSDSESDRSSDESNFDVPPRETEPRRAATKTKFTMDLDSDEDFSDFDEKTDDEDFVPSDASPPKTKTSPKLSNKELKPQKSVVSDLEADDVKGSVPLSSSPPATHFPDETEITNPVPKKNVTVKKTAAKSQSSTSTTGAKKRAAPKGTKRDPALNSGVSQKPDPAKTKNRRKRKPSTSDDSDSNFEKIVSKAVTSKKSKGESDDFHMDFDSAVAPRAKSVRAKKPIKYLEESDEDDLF
# Summary of the method: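 Kit-based relaxation assay: supercoiled plasmid DNA with 4 units of human Topo-IIα in assay buffer plus test agent or DMSO at 37 °C (1 h in legend, 30 min in methods). Stopped with 10% SDS, then proteinase K 15 min at 37 °C. Run on 1% agarose 1-2 h, ethidium bromide 2 h, destain 15 min in TAE, UV imaging.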
# Homo sapiens = species: Homo sapiens; assay: Inhibition of DNA topoisomerase 2 in human UACC-903 cells assessed as increase in H2AX phosphorylation at 5 uM after 6 hrs by DAPI staining-based immunocytochemistry analysis; type: cell-based
# Summary of the method: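 UACC903 cells (1.6 × 10^5) on coverslips overnight, then 5 µM or DMSO for 6 h. Fixed in 4% formaldehyde and blocked 1 h (0.3% Triton X-100, 5% donkey serum). Anti-p-H2A.X 1:500 overnight at 4 °C, then Alexa Fluor 488 secondary 1:500 with phalloidin for 1 h. DAPI mounting, imaged at 60X.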
# [16] = target: RAC-alpha serine/threonine-protein kinase (Homo sapiens) (UniProt P31749); assay: Inhibition of Akt-phosphorylation in human UACC-903 cells after 24 hrs by Western blot analysis; type: cell-based
# Chain of RAC-alpha serine/threonine-protein kinase (Homo sapiens) (P31749 whole entry): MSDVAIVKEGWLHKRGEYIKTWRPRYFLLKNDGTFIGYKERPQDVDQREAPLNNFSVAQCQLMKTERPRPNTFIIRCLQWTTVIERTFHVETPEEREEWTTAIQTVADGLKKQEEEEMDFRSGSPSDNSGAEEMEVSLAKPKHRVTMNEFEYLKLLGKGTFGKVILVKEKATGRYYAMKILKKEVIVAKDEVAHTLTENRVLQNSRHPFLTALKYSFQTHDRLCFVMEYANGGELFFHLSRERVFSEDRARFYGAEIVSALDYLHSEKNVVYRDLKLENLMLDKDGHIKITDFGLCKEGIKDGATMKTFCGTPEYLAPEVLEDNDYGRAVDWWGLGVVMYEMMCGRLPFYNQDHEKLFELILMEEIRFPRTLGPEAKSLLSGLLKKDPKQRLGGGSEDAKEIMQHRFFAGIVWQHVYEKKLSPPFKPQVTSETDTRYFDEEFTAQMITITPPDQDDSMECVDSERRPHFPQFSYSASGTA
# Summary of the method: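 UACC903 cells treated with increasing doses for 24 h, then lysed in RIPA with protease and phosphatase inhibitors and spun 15,000 rpm for 10 min. Lysates resolved on 4-12% gel, moved to PVDF and probed for phospho-Akt and pan-Akt. β-actin served as loading control; detection by ECL.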
# [17] = target: Mitogen-activated protein kinase; ERK1/ERK2 (Homo sapiens) (UniProt P27361+P28482); assay: Inhibition of Erk1/2 phosphorylation in human UACC-903 cells at 2.5 to 5 uM after 24 hrs by Western blot analysis; type: cell-based
# Chain of Mitogen-activated protein kinase; ERK1/ERK2 (Homo sapiens) (P27361 whole entry, looked up): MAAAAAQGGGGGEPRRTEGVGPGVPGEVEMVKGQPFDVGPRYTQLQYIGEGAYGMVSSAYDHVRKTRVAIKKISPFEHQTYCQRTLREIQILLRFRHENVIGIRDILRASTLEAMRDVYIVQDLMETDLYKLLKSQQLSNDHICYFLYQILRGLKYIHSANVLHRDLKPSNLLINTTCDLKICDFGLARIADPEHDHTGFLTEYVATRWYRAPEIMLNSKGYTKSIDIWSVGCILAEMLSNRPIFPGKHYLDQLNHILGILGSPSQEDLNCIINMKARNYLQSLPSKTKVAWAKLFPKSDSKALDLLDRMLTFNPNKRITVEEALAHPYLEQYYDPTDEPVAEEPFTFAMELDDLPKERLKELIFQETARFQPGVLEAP
# Chain of Mitogen-activated protein kinase; ERK1/ERK2 (Homo sapiens) (P28482 whole entry, looked up): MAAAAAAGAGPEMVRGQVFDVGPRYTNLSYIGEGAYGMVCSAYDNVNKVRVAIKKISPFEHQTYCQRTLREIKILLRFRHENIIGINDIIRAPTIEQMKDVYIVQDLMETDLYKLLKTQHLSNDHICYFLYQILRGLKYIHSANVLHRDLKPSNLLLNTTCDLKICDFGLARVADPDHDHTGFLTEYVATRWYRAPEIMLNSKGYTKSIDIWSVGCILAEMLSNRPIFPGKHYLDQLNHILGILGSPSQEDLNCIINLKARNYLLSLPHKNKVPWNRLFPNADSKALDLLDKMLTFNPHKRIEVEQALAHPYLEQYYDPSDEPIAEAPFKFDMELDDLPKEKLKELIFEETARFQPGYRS
# UACC-903 [18] = assay: Induction of apoptosis in human UACC-903 cells assessed as viable cells at 5 uM after 24 hrs by Annexin-V/7-AAD staining-based fluorescence assay (reference value: 83.90%); type: functional; conditions: UACC-903, 24 h, read-out: Activity
# UACC-903 [19] = assay: Induction of apoptosis in human UACC-903 cells assessed as early apoptotic cells at 5 uM after 24 hrs by Annexin-V/7-AAD staining-based fluorescence assay (reference value: 13.15%); type: functional
# UACC-903 [20] = assay: Induction of apoptosis in human UACC-903 cells assessed as late apoptotic cells at 5 uM after 24 hrs by Annexin-V/7-AAD staining-based fluorescence assay (reference value: 2.78%); type: functional
# UACC-903 [21] = assay: Induction of apoptosis in human UACC-903 cells assessed as necrotic cells at 5 uM after 24 hrs by Annexin-V/7-AAD staining-based fluorescence assay (reference value: 0.17%); type: functional
# UACC-903 [22] = assay: Induction of apoptosis in human UACC-903 cells assessed as viable cells at 10 uM after 24 hrs by Annexin-V/7-AAD staining-based fluorescence assay (reference value: 83.90%); type: functional; conditions: UACC-903, 24 h, read-out: Activity
# UACC-903 [23] = assay: Induction of apoptosis in human UACC-903 cells assessed as early apoptotic cells at 10 uM after 24 hrs by Annexin-V/7-AAD staining-based fluorescence assay (reference value: 13.15%); type: functional
# UACC-903 [24] = assay: Induction of apoptosis in human UACC-903 cells assessed as late apoptotic cells at 10 uM after 24 hrs by Annexin-V/7-AAD staining-based fluorescence assay (reference value: 2.78%); type: functional
# UACC-903 [25] = assay: Induction of apoptosis in human UACC-903 cells assessed as necrotic cells at 10 uM after 24 hrs by Annexin-V/7-AAD staining-based fluorescence assay (reference value: 0.17%); type: functional
# UACC-903 [26] = assay: Induction of apoptosis in human UACC-903 cells assessed as increase in caspase 3/7 activity by measuring viable cells at 5 uM after 24 hrs by 7-AAD staining-based fluorescence assay (reference value: 77.50%); type: functional
# Summary of the method: (§3)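 Muse caspase-3/7 kit on UACC903 cells after 24 h at given doses or DMSO. Cell-permeant NucView DEVD-linked DNA dye fluoresces after cleavage by active caspase 3/7. 7-AAD marks cells with compromised membranes. Gates: live, early apoptotic (caspase+/7-AAD−), late apoptotic (both +), necrotic (7-AAD+ only).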
# UACC-903 [27] = assay: Induction of apoptosis in human UACC-903 cells assessed as increase in caspase 3/7 activity by measuring early apoptotic cells at 5 uM after 24 hrs by 7-AAD staining-based fluorescence assay (reference value: 16.08%); type: functional; summary of the method: as §3
# UACC-903 [28] = assay: Induction of apoptosis in human UACC-903 cells assessed as increase in caspase 3/7 activity by measuring late apoptotic cells at 5 uM after 24 hrs by 7-AAD staining-based fluorescence assay (reference value: 6.08%); type: functional; summary of the method: as §3
# UACC-903 [29] = assay: Induction of apoptosis in human UACC-903 cells assessed as increase in caspase 3/7 activity by measuring necrotic cells at 5 uM after 24 hrs by 7-AAD staining-based fluorescence assay (reference value: 0.34%); type: functional; summary of the method: as §3
# UACC-903 [30] = assay: Induction of apoptosis in human UACC-903 cells assessed as increase in caspase 3/7 activity by measuring viable cells at 10 uM after 24 hrs by 7-AAD staining-based fluorescence assay (reference value: 77.50%); type: functional; summary of the method: as §3
# UACC-903 [31] = assay: Induction of apoptosis in human UACC-903 cells assessed as increase in caspase 3/7 activity by measuring early apoptotic cells at 10 uM after 24 hrs by 7-AAD staining-based fluorescence assay (reference value: 16.08%); type: functional; summary of the method: as §3
# UACC-903 [32] = assay: Induction of apoptosis in human UACC-903 cells assessed as increase in caspase 3/7 activity by measuring late apoptotic cells at 10 uM after 24 hrs by 7-AAD staining-based fluorescence assay (reference value: 6.08%); type: functional; summary of the method: as §3
# UACC-903 [33] = assay: Induction of apoptosis in human UACC-903 cells assessed as increase in caspase 3/7 activity by measuring necrotic cells at 10 uM after 24 hrs by 7-AAD staining-based fluorescence assay (reference value: 0.34%); type: functional; summary of the method: as §3
# Mus musculus = assay: Toxicity in Harlan Sprague Dawley mouse xenografted with human UACC-903 cells assessed as body weight loss at 0.6 umole, ip administered 3 times a week measured during compound dosing relative to control; type: organism-based; conditions: in vivo
# Summary of the method: (§4)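 5×10^6 UACC 903 cells in 0.2 mL DMEM/10% FBS injected s.c. into both flanks of 4-6 week female athymic nude mice. From day 6, randomised groups (5 mice, 2 tumours each) received i.p. DMSO or 0.6 µmole in DMSO (100 µL) three times weekly. Caliper tumour volume and body weight taken thrice weekly to day 40; mean ± SEM.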
# UACC-903 [34] = assay: Antitumor activity against human UACC-903 cells xenografted in Harlan Sprague Dawley mouse assessed as reduction in tumor burden at 0.6 umole, ip administered 3 times a week measured on day 40 relative to vehicle-treated control; type: functional; set-up: scale not given: the % may be the effect or the level left; summary of the method: as §4
# CHL-1 [35] = assay: Potency index, ratio of PLX-4032 IC50 to test compound IC50 for human CHL-1 cells harboring wild type BRAF after 72 hrs; type: functional
compound,measurement,setting,value
CCCS(=O)(=O)Nc1ccc(F)c(C(=O)c2c[nH]c3ncc(-c4ccc(Cl)cc4)cc23)c1F [VEMURAFENIB],IC50,UACC-903 [1],> 50 µM
same,IC50,UACC-903 [2],12.3 µM
same,IC50,UACC-903 [3],2.7 µM
same,IC50,[4],> 50 µM
same,IC50,[5],7.6 µM
same,IC50,[6],2 µM
same,IC50,[7],> 50 µM
same,IC50,[8],2.05 µM
same,IC50,[9],0.5 µM
same,IC50,CHL-1 [10],> 50 µM
same,IC50,CHL-1 [11],20 µM
same,IC50,CHL-1 [12],12.7 µM
O=C1c2cccc3cccc(c23)C(=O)N1CCCCCCN=C=[Se],IC50,UACC-903 [1],13.4 µM
same,IC50,UACC-903 [2],2.5 µM
same,IC50,UACC-903 [3],1.7 µM
same,IC50,[4],13.4 µM
same,IC50,[5],10.6 µM
same,IC50,[6],13.4 µM
same,IC50,[7],11.8 µM
same,IC50,[8],2.7 µM
same,IC50,[9],4.4 µM
same,IC50,CHL-1 [10],13.7 µM
same,IC50,CHL-1 [11],1.5 µM
same,IC50,CHL-1 [12],0.8 µM
same,Activity,NHDF [13],> 70%
same,Activity,NHDF [14],> 70%
same,inhibition,[15],Active
same,inhibition,Homo sapiens,Active
same,inhibition,[16],Dose-dependent effect
same,inhibition,[17],inactive
same,viability at 5 µM,UACC-903 [18],83.2%
same,Activity,UACC-903 [19],11.47%
same,Activity,UACC-903 [20],4.52%
same,Activity,UACC-903 [21],0.84%
same,viability at 10 µM,UACC-903 [22],49.1%
same,Activity,UACC-903 [23],35%
same,Activity,UACC-903 [24],15.52%
same,Activity,UACC-903 [25],0.35%
same,Activity,UACC-903 [26],69.34%
same,Activity,UACC-903 [27],20.72%
same,Activity,UACC-903 [28],9.86%
same,Activity,UACC-903 [29],0.08%
same,Activity,UACC-903 [30],54.44%
same,Activity,UACC-903 [31],3%
same,Activity,UACC-903 [32],41.76%
same,Activity,UACC-903 [33],0.8%
same,Activity,Mus musculus,Non-Toxic
same,Activity,UACC-903 [34],69%
same,Ratio IC50,CHL-1 [35],15
